Test results published in ChEMBL document CHEMBL5620388, “Quinolone analogues of benzothiazinone: Synthesis, antitubercular structure-activity relationship and ADME profiling” (Eur J Med Chem, 2023).
Values after ≈ are worked out from the molar mass of the structure shown.

Columns and labels:
[1] = system: Mycobacterium tuberculosis; assay: Antimicrobial activity against Mycobacterium tuberculosis H37Rv expressing GFP supplemented with casitone/glucose/tyloxapol assessed as reduction in bacterial growth measured on day 14; type: functional; conditions: 336 h, time 14 day
Procedure, shortened: (§1)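 Line 1 medium is 7H9 with ADC and 0.05% Tween80. Line 2 medium is 7H9 with 0.03% casitone, 0.4% glucose and 0.05% tyloxapol. Incubated at 37 °C, 5% CO2, humidified. Fluorescence (ex 485/em 520) read at day 14 and normalised to rifampicin (2× MIC) and 5% DMSO controls. MIC90 is the lowest concentration giving >90% inhibition.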

[2] = system: Mycobacterium tuberculosis; assay: Antimicrobial activity against Mycobacterium tuberculosis H37Rv expressing GFP supplemented with albumin/dextrose/catalase/glucose/tween80 assessed as reduction in bacterial growth measured on day 14; type: functional; conditions: 336 h, time 14 day; procedure, shortened: as §1
[3] = Cytotoxicity against HEK293 cells assessed as reduction in cell viability incubated for 20 hrs by resazurin staining based assay; type: toxicity; conditions: human
Procedure, shortened: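 HEK-293 cells grown in DMEM with 10% FBS, seeded at 5×10^3 cells/well into compound-containing plates, 20 h at 37 °C, 5% CO₂. Resazurin added for a further 3 h, fluorescence read at ex 560/em 590 nm. CC₅₀ from sigmoidal dose-response fit (variable top, bottom, slope) of inhibition vs log concentration. Highest concentration tested 32 µg/mL.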

[4] = Metabolic stability in CD-1 mouse liver microsome assessed as parent compound remaining after 30 mins by LC-MS/MS analysis; type: ADME; conditions: liver microsomes, read-out: Stability
Procedure, shortened: (§2)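 Compound at 1 µM incubated with liver microsomes at 0.4 mg/mL, 37 °C for 30 min. Human microsomes were mixed gender, rat were male IGS, mouse were male CD1. Quenched with ice-cold acetonitrile containing internal standard and centrifuged. Parent disappearance measured by LC-MS/MS, with half-life and clearance from standard equations.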

[5] = Lipophilicity, log P of the compound in octanol/buffer incubated for 2 hrs under shaking condition by shake flask based HPLC-UV method; type: physicochemical
Procedure, shortened: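 LogD at pH 7.4 by miniaturised shake-flask in deep-well plates. Compound partitioned between equal volumes of 1-octanol and PBS pH 7.4, shaken vigorously 2 h at 25 °C. Phases separated, each analysed by HPLC-UV with diode array detection. LogD calculated from peak areas in octanol and buffer.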

[6] = Metabolic stability in human liver microsome assessed as parent compound remaining after 30 mins by LC-MS/MS analysis; type: ADME; conditions: liver microsomes, read-out: Stability; procedure, shortened: as §2
[7] = Metabolic stability in rat liver microsome assessed as parent compound remaining after 30 mins by LC-MS/MS analysis; type: ADME; conditions: liver microsomes, read-out: Stability; procedure, shortened: as §2
[8] = system: Mycobacterium tuberculosis; assay: Antitubercular activity against Mycobacterium tuberculosis H37Rv assessed as reduction in microbial growth measured for 14 days; type: functional; conditions: 336 h, time 14 day
Procedure, shortened: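 Strains were H37Rv, the fluoroquinolone-resistant GyrA G88C mutant, and the dprE1 P116S and C387S mutants. All were cultured in standard Middlebrook 7H9 with ADC supplement.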

[9] = Metabolic stability in CD-1 mouse liver microsome assessed as intrinsic clearance measured for 30 mins by LC-MS/MS analysis; type: ADME; conditions: liver microsomes, read-out: CLH; procedure, shortened: as §2
[10] = Metabolic stability in human liver microsome assessed as intrinsic clearance measured for 30 mins by LC-MS/MS analysis; type: ADME; conditions: liver microsomes, read-out: CLH; procedure, shortened: as §2
[11] = Aqueous solubility of compound in PBS at pH6.5 incubated for 24 hrs by shake-flask method; type: physicochemical; conditions: pH 6.5
Procedure, shortened: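 Miniaturised shake-flask, 96-well: 4 µL of 10 mM DMSO stock dried down, then phosphate-buffered saline pH 6.5 added; shaken 24 h at 25 °C, centrifuged 3500 g for 15 min. Supernatant quantified by HPLC-DAD against a 10–220 µM calibration curve prepared in DMSO.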

[12] = Metabolic stability in rat liver microsome assessed as intrinsic clearance measured for 30 mins by LC-MS/MS analysis; type: ADME; conditions: liver microsomes, read-out: CLH; procedure, shortened: as §2

With O=C(O)c1c[nH]c2c([N+](=O)[O-])cc(C(F)(F)F)cc2c1=O the MIC90 [1] was 62.5 µM (≈ 18.9 µg/mL) and the MIC90 [2] was > 125 µM.

For O=C(NCCc1ccc(C(F)(F)F)cc1)c1c[nH]c2c([N+](=O)[O-])cc(C(F)(F)F)cc2c1=O, the CC50 at 20 h [3] was > 20 µM, the remaining at 0.5 h [4] was 67% and the logD at 2 h [5] was 4.4. The remaining at 0.5 h [6] was 68%, the remaining at 0.5 h [7] was 68% and the MIC90 [1] was < 0.244 µM. For the same compound, the MIC90 [8] was 0.9 µM, the MIC90 [2] was < 0.244 µM and the microsomal CLint [9] was 33.3 µL/min/mg. The microsomal CLint [10] was 31.7 µL/min/mg, the solubility thermodynamic at 24 h [11] was < 5 µM and the microsomal CLint [12] was 33.2 µL/min/mg.

In the case of O=C(NCc1cccc(Cl)c1)c1c[nH]c2c([N+](=O)[O-])cc(C(F)(F)F)cc2c1=O, the MIC90 [1] is reported as > 125 µM and the MIC90 [2] is reported as 2.99 µM (≈ 1.27 µg/mL).

With CCOC(=O)c1c[nH]c2c([N+](=O)[O-])cc(C(F)(F)F)cc2c1=O the MIC90 [1] was < 0.244 µM and the MIC90 [2] was < 0.244 µM.

Compound O=c1c(Br)c[nH]c2c([N+](=O)[O-])cc(C(F)(F)F)cc12 has an MIC90 [1] of 1.6 µM (≈ 0.539 µg/mL) and an MIC90 [2] of 16 µM (≈ 5.39 µg/mL).

O=C(Nc1cccc(C(F)(F)F)c1)c1cnc2c([N+](=O)[O-])cc(C(F)(F)F)cc2c1Cl gave an MIC90 [1] of 0.7 µM (≈ 0.325 µg/mL) and an MIC90 [2] of 31.2 µM (≈ 14.5 µg/mL).

For O=C(NCCc1ccc(F)cc1)c1c[nH]c2c([N+](=O)[O-])cc(C(F)(F)F)cc2c1=O, the CC50 at 20 h [3] was > 20 µM, the remaining at 0.5 h [4] was 56% and the logP at 2 h [5] was 4. For the same compound, the remaining at 0.5 h [6] was 73%, the remaining at 0.5 h [7] was 75% and the MIC90 [1] was < 0.244 µM. For the same compound, the MIC90 [8] was 2 µM, the MIC90 [2] was 0.9 µM (≈ 0.381 µg/mL) and the microsomal CLint [9] was 48.8 µL/min/mg. For the same compound, the microsomal CLint [10] was 25.9 µL/min/mg, the solubility thermodynamic at 24 h [11] was < 5 µM and the microsomal CLint [12] was 23.4 µL/min/mg.

With O=C(NCCc1ccc(Cl)cc1)c1c[nH]c2c([N+](=O)[O-])cc(C(F)(F)F)cc2c1=O the CC50 at 20 h [3] was > 20 µM, the remaining at 0.5 h [4] was 76% and the logD at 2 h [5] was 4.3. The remaining at 0.5 h [6] was 75%, the remaining at 0.5 h [7] was 80% and the MIC90 [1] was < 0.244 µM. For the same compound, the MIC90 [8] was 1.9 µM, the MIC90 [2] was < 0.244 µM and the microsomal CLint [9] was 23 µL/min/mg. For the same compound, the microsomal CLint [10] was 24.3 µL/min/mg, the solubility thermodynamic at 24 h [11] was < 5 µM and the microsomal CLint [12] was 18.4 µL/min/mg.

With NNC(=O)c1c[nH]c2c([N+](=O)[O-])cc(C(F)(F)F)cc2c1=O the MIC90 [1] was > 125 µM and the MIC90 [2] was > 125 µM.

For O=C(NCc1ccc(F)cc1)c1c[nH]c2c([N+](=O)[O-])cc(C(F)(F)F)cc2c1=O, the MIC90 [1] was > 125 µM and the MIC90 [2] was 8.1 µM (≈ 3.32 µg/mL).

With Cc1ccc(CCNC(=O)c2c[nH]c3c([N+](=O)[O-])cc(C(F)(F)F)cc3c2=O)cc1 the MIC90 [1] was > 125 µM and the MIC90 [2] was 0.244 µM (≈ 0.102 µg/mL).

O=c1cc[nH]c2c([N+](=O)[O-])cc(C(F)(F)F)cc12 showed an MIC90 [1] of 62.5 µM (≈ 16.1 µg/mL) and an MIC90 [2] of 16 µM (≈ 4.13 µg/mL).

For O=C(NCc1ccc(Cl)cc1)c1c[nH]c2c([N+](=O)[O-])cc(C(F)(F)F)cc2c1=O, the MIC90 [1] was > 125 µM and the MIC90 [2] was 7.4 µM (≈ 3.15 µg/mL).

O=C(NCc1ccc(F)c(F)c1)c1c[nH]c2c([N+](=O)[O-])cc(C(F)(F)F)cc2c1=O showed an MIC90 [1] of 7 µM (≈ 2.99 µg/mL) and an MIC90 [2] of 31.3 µM (≈ 13.4 µg/mL).

For O=C(NCc1ccccc1Cl)c1c[nH]c2c([N+](=O)[O-])cc(C(F)(F)F)cc2c1=O, the MIC90 [1] was 0.5 µM (≈ 0.213 µg/mL) and the MIC90 [2] was 0.8 µM (≈ 0.341 µg/mL).

In the case of O=C(NCc1cccc(F)c1)c1c[nH]c2c([N+](=O)[O-])cc(C(F)(F)F)cc2c1=O, the MIC90 [1] is reported as 0.5 µM (≈ 0.205 µg/mL) and the MIC90 [2] is reported as 3 µM (≈ 1.23 µg/mL).

With Cc1cccc(CNC(=O)c2c[nH]c3c([N+](=O)[O-])cc(C(F)(F)F)cc3c2=O)c1 the MIC90 [1] was < 0.244 µM and the MIC90 [2] was 2.9 µM (≈ 1.18 µg/mL).

NNC(=O)c1ccncc1 [ISONIAZID] showed an MIC90 [8] of 3.5 µM.

Work on COc1c(N2C[C@@H]3CCCN[C@@H]3C2)c(F)cc2c(=O)c(C(=O)O)cn(C3CC3)c12 [MOXIFLOXACIN] yielded an MIC90 [8] of 0.1 µM.

CO[C@H]1/C=C/O[C@@]2(C)Oc3c(C)c(O)c4c(O)c(c(/C=N/N5CCN(C)CC5)c(O)c4c3C2=O)NC(=O)/C(C)=C\C=C\[C@H](C)[C@H](O)[C@@H](C)[C@@H](O)[C@@H](C)[C@H](OC(C)=O)[C@@H]1C [RIFAMPIN] gave an MIC90 [1] of 0.01 µM (≈ 0.00823 µg/mL) and an MIC90 [2] of 0.01 µM (≈ 0.00823 µg/mL).
